Experimental data of several laboratories.
Target: Tyrosine-protein kinase Fes/Fps (FES, Homo sapiens, UniProt P07332)

`COCCOc1nc(-c2ccc(Cl)nc2)nc2c1CN(C(=O)c1ncn3ccccc13)CC2` has a remaining binding of 100% (cell-free assay, competition with immobilised ligand; 0.1 µM).
The remaining binding of `Cc1cnn2ncc(-c3ccnc(N(C)C)n3)c2c1` is reported as 93% (binding; 1 µM).
`CC(C)(O)c1cncc(-c2nc3ccc(F)cc3n2C2CC2)c1` has a remaining binding of 100% (cell-free assay, competition with immobilised ligand; 1 µM).
`CNC(=O)[C@@H]1CC[C@@H](n2c(-c3ccc4cnccc4c3)nc3ccc(C(=O)NCc4cccc(C(N)=O)c4)cc32)C1` gave a remaining binding of 86% (binding, competition with immobilised ligand; 1 µM).
For `Cc1nccc(COC(=O)N2C[C@@H]3[C@@H](CNC(=O)c4ccc5[nH]nnc5c4)[C@@H]3C2)n1`, the remaining binding was 99% (cell-free assay, competition with immobilised ligand; 1 µM).
`CN(CCCC(F)(F)F)c1nccc(-c2cnn3ncccc23)n1` has a remaining binding of 95% (binding; 1 µM).
`COc1cc(-c2cn(C3CCc4c(F)cccc4N(CC(F)(F)F)C3=O)nn2)ccc1-n1cnc(C)c1` (stereo not shown) gave a remaining binding of 100% (cell-free assay, competition with immobilised ligand; 1 µM).
The remaining binding of `O=C(c1ccc(Nc2nccc(-c3cc4ccccc4s3)n2)cc1)N1CCC(N2CCCC2)CC1` is reported as 93% (binding, competition with immobilised ligand; 1 µM).
With `N[C@@H]1CCN(c2nccc(-c3cnn4ncccc34)n2)C1` the remaining binding was 100% (binding; 1 µM).
With `COc1ncc2cc3ccccc3nc2c1C#N` the remaining binding was 100% (cell-free assay, competition with immobilised ligand; 5 µM).
The remaining binding of `F[C@@H]1CCN(c2nccc(-c3cnn4ncccc34)n2)C1` is reported as 77% (binding; 1 µM).
For `O=C(NCCCN1CCOCC1)c1ccc(Nc2ncc(Cl)c(-c3ccc(Cl)s3)n2)cc1`, the remaining binding was 62% (binding, competition with immobilised ligand; 1 µM).
With `FC(F)(F)Oc1cccc(-c2cnc3ccc(-c4ccncc4)nn23)c1` the remaining binding was 84% (cell-free assay, competition with immobilised ligand; 5 µM).
`C[C@@H](c1ccc(-n2cnc3c(N)ncnc32)cc1)N1CCc2nn(C)c(Cc3ccccc3)c2C1=O` gave a remaining binding of 89% (binding, competition with immobilised ligand; 0.1 µM).
`CCS(=O)(=O)c1cc2cc(C[C@@](O)(CC(C)(C)c3ccc(F)cc3C(N)=O)C(F)(F)F)[nH]c2cn1` gave a remaining binding of 100% (cell-free assay, competition with immobilised ligand; 1 µM).
`CC1CCCN1c1nccc(-c2cnn3ncccc23)n1` (stereo not shown) has a remaining binding of 100% (binding; 1 µM).
With `CCN1CCN(Cc2ccc(C(=O)Nc3ccc(C)c(Oc4ccc5c(c4)CC(=O)N5)c3)cc2C(F)(F)F)CC1` the remaining binding was 97% (binding, competition with immobilised ligand; 1 µM).
`O=C(c1ccc(Nc2ncc(Cl)c(-c3ccc(Cl)s3)n2)cc1)N1CCC(N2CCCC2)CC1` gave a remaining binding of 59% (binding, competition with immobilised ligand; 1 µM).
With `C[C@H]1CCN(c2nccc(-c3cnn4ncccc34)n2)C1` the remaining binding was 100% (binding; 1 µM).
`CN([C@@H]1CCc2c(CC(=O)O)c3ccccc3n2C1)S(=O)(=O)c1ccc(F)cc1` has a remaining binding of 79% (cell-free assay, competition with immobilised ligand; 1 µM).
`CN(c1nccc(-c2cnn3ncccc23)n1)C1CC1` has a remaining binding of 100% (binding; 1 µM).
For `O=C(Nc1c[nH]nc1C(=O)NC1CCNCC1)c1cc(F)cc(F)c1`, the remaining binding was 100% (binding, competition with immobilised ligand; 1 µM).
